UPR CHOP act: activators of apoptotic CHOP UPR arm, primary screen, cell-based, CHO-CHOP luciferase reporter, luminescence, uHTS | UPR activation; percent of tunicamycin response over DMSO baseline | activation, % at 10 µM | hit rate 0.34% among 330,000 | AID 449763, 2010;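 active = at 10 µM dose, activation of 40% or more, normalized to positive control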;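 also: 100% = tunicamycin at 10 µg/mL and 0% = DMSO alone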
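Evaluation: % reporter activation, DMSO baseline versus tunicamycin full activation; System: CHO-CHOP luciferase reporter cell line; Input: 500 cells/well; Incubation: 6 h compound treatment, 37 °C; Measured by: Steady-Glo luciferase luminescence; Dosing: one dose, 10 µM in 0.5% DMSO; Buffer or medium: F12 medium, 10% FBS; Benchmarks: positive tunicamycin 10 µg/mL, negative DMSO alone.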
UPR XBP1 act: activators of adaptive XBP1 UPR arm, primary screen, cell-based, CHO-XBP1 luciferase reporter, luminescence, uHTS; activation, % at 20 µM; IRE1-XBP1 UPR activation; percent of tunicamycin response, DMSO as zero; hit rate 0.33% among 330,000;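 active = versus positive control, 20 µM dose yields 30% or more activation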;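 also: 100% = tunicamycin at 10 µg/mL and 0% = DMSO only wells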
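incubation = overnight seeding at 37 °C, 6 h compound treatment at 37 °C | assay system = CHO-XBP1 cells stably carrying IRE1-XBP1-driven luciferase reporter | input = 1000 cells per well | detection = luciferase luminescence | dosing = single point, 20 µM final compound, 1% DMSO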
CHOP inh: inhibitors of CHOP promoter induction, primary screen, cell-based, unfolded protein response, luciferase reporter. CHO-K1 CHOP-promoter luciferase, tunicamycin-induced, 15-18 h. inhibition, % at 10 µM. hit rate 3.8% among 220,000;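 active = compounds that reduced the stress-induced luciferase reporter signal by more than about 70% of percent inhibition, limit read from the data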;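 also: 0% = tunicamycin plus vehicle and 100% = wells without tunicamycin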
Dynein cargo inh: inhibitors of GR-EGFP nuclear translocation, primary screen, dynein cargo transport inhibitor project, imaging, high-content, 3617.4 mouse cells; test concentration mostly 20 µM; stimulated with dexamethasone, 1 µM; active compounds read low; z-score, hits read low; hit rate 0.47% among 220,000; AID 1381, 2008;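 active = plate z-score of nuclear minus cytoplasmic receptor signal below a set negative limit, without overly bright fluorescence or cell loss, cut at about -3.5 in these data, passing the limit was not always enough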;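 also: z-score of nuclear minus cytoplasmic ring GR-EGFP intensity difference per well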
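Buffer or medium: tet-free, stripped-serum medium; reagent: dexamethasone at 1.0 µM final, 30 min; incubation: 48 h induction, 1 h compound, 30 min dex at 37 °C; measured by: formaldehyde fixation, Hoechst nuclear stain, 10x automated fluorescence imaging; read-out: nuclear-to-cytoplasmic GR-EGFP distribution per well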
Lmaj promast: Leishmania major promastigote growth inhibition, primary screen. Leishmania major promastigotes, resazurin fluorescence viability. inhibition, % at 10 µM. hit rate 9% among 200,000; in the data active = inhibition above about 50%;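 also: promastigotes grown with compound for 44 hours at 28 °C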
T cruzi repl: inhibitors of intracellular T. cruzi growth, primary screen, luminescence, NIH3T3 host cells | T. cruzi beta-gal in NIH3T3, 90 h | inhibition, % (test concentration not listed) | hit rate 1.4% among 300,000;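 active = mean inhibition across valid replicates above about 55%, limit read from the data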;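 also: signal also drops with host cell toxicity which is not excluded here; 0% = plate median of DMSO wells and 100% = zero luminescence signal; higher percent means less beta-gal luminescence so fewer parasites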
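compound dosing = single 50 nL compound addition per well in DMSO | material = NIH/3T3 host cells with β-galactosidase reporter T. cruzi | input = 5,000 host fibroblasts per well | timing = ≥90 h infection period, 3 h prior cell attachment | read-out basis = percent inhibition of parasite-derived β-gal signal | detection = GalScreen β-gal luminescence, detergent lysis, 60 min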
* hit, by the source's call; . = no result given. The entries come from a sample that favours hits as a whole.

SMILES	UPR CHOP act	UPR XBP1 act	CHOP inh	Dynein cargo inh	Lmaj promast	T cruzi repl
FC(F)Sc1ccc(NC(=S)NC2CCCCC2)cc1	1.7	2.7	94.9*	0.271	12.4	3.0
Cc1nc(C)n(C(C)CNS(=O)(=O)c2ccc(Cl)cc2)n1 (stereo not drawn)	0.2	-2.5	.	.	.	-2.2
Cc1ccccc1Nc1nnc(SCc2nc3ccccc3c(=O)[nH]2)s1	1.0	-2.3	32.1	0.308	0.4	-6.1
Cc1csc(N/N=C/c2ccccn2)n1	-0.4	-4.7	26.4	0.228	94.6*	4.5
N#Cc1c(NC(=O)COC(=O)c2ccc(F)cc2)sc2c1CCC2	2.0	0.5	-18.0	-1.51	-16.1	-5.9
COC(=O)c1ccc(SCC(=O)N2CCC(C)CC2)c([N+](=O)[O-])c1	2.4	-1.2	22.9	0.3	63.5*	-5.3
COC(=O)C1=C(N)c2c(F)cccc2C1(C#N)c1ccc(F)cc1 (stereo not drawn)	-1.3	-0.9	28.1	0.717	50.6*	1.1
COc1cc(CNCCc2c[nH]c3ccccc23)ccc1OCc1ccc(F)cc1	1.3	2.9	88.0*	-3.95	100.4*	53.3
COc1ccc(C(CC(=O)c2ccc(O)cc2)S(=O)(=O)c2ccc(C)cc2)cc1 (stereo not drawn)	5.4	4.1	0.6	1.37	90.9*	-12.4
O=C(COC(=O)c1ccc(S(=O)(=O)N2CCOCC2)cc1)Nc1ccccc1OC(F)F	1.3	-3.3	.	.	.	.
Cc1ccc(C(=O)N2CCN(C(=O)c3ccc(C)cc3)C2)cc1	1.2	-1.9	20.1	0.412	1.1	-7.9
CCc1ccc(CN2CCCC(CNS(=O)(=O)c3ccc(OC)cc3)C2)cc1 (stereo not drawn)	-2.1	-1.6	6.1	-0.332	84.0*	48.2
CC(=O)N1CCCc2cc(S(=O)(=O)N3CCc4ccccc4C3)ccc21	-1.8	0.2	-2.1	0.147	98.5*	17.4
COc1cccc(CC2(CO)CCCN(Cc3ccc(CN4CCCCC4)s3)C2)c1 (stereo not drawn)	-1.0	-1.2	29.0	0.854	77.2*	71.2*
COc1ccc(Br)cc1CN(C)CC(O)COc1ccc(Br)cc1 (stereo not drawn)	-0.8	-3.5	.	.	.	40.9
CCCCCOc1ccc(C(=O)Nc2ccc(N3CCOCC3)cc2N2CCOCC2)cc1	1.0	2.2	.	.	.	.
COc1ccccc1C(NC(C)=O)c1cc(Cl)c2cccnc2c1O (stereo not drawn)	11.5	3.5	.	.	.	60.7*
Cc1cc(C)c2nc(N3CCCC(C(=O)NCCCN4CCOCC4)C3)sc2c1 (stereo not drawn)	2.3	3.5	22.3	0.184	2.5	5.5
COC(=O)CCCCCCCCCC[N+]1(C)CCCCC1	1.1	-0.9	-1.2	-1.24	16.9	-9.0
CO/N=C(/CS(=O)(=O)c1ccc(C)cc1)c1ccc(OC)cc1	0.5	-2.6	-10.7	2.24	80.0*	-4.1
COCCNC(=O)Cn1c(=O)n(CCCCCC(=O)Nc2ccccc2)c(=O)c2sccc21	-0.4	-0.9	12.9	-0.447	-2.9	-0.8
O=C(NNC(=S)NC(=O)c1ccco1)c1ccc(NC(=O)c2ccccc2)cc1	-1.3	1.3	30.4	0.508	95.6*	-28.5
CC1CCN(CCOc2ccc(OCc3ccccc3)cc2)CC1	2.8	5.3	11.5	-0.0512	99.2*	50.3
O=C(COC(=O)C12CC3CC(CC(C3)C1)C2)Nc1nc2c(F)c(F)c(F)cc2s1	-0.1	-3.7	94.6*	0.0838	-3.5	5.8
COc1ccc(-c2cccc(-c3cc(=O)oc4ccc(C(C)(C)C)cc34)c2)cc1	4.3	0.5	.	.	.	.
SMILES	UPR CHOP act	UPR XBP1 act	CHOP inh	Dynein cargo inh	Lmaj promast	T cruzi repl
O=C(COc1ccc(C(=O)c2ccccc2)cc1)NC1CCCCC1	2.7	-1.9	31.7	-0.414	52.5*	-42.2
O=C(c1ccc(O)cc1)c1ccc(Cl)cc1	0.6	2.8	82.6*	0.142	-4.8	-18.2
Cc1ccc(Sc2cnc3ccccc3n2)cc1	3.5	0.9	86.1*	-0.225	-4.4	-5.0
CC1CN(C2CCN(S(=O)(=O)c3ccc4ccccc4c3)CC2)CC(C)O1 (stereo not drawn)	-0.5	-4.3	-3.1	-0.323	93.8*	9.5
O=C(Nc1ccc(N2CCOCC2)cc1)c1cnsn1	-11.1	-5.9	78.1*	-0.971	-7.0	2.0
CCN1CCN(S(=O)(=O)c2ccc(Cl)c(C(=O)NC(C)(C)C)c2)CC1	-0.1	-0.3	-2.2	-0.949	-3.2	-5.3
CN(C)S(=O)(=O)NC(=O)C1=C(N2CCCC2)COC1=O	-1.3	1.5	.	.	.	.
O=C(N/N=C/c1ccccc1O)c1cccc(C(F)(F)F)c1	-2.3	2.2	54.0	-0.111	97.7*	-18.2
OCCNCc1ccc(OCc2ccc(Cl)cc2Cl)cc1	6.1	6.3	-16.8	2.13	100.5*	31.3
CCCC(=O)NC(c1ccccc1Cl)c1c(O)ccc2ccccc12 (stereo not drawn)	1.5	-6.6	14.5	2.95	100.3*	20.3
Nc1c(C(=O)NCCN2CCOCC2)c2nc3ccccc3nc2n1-c1ccc2c(c1)OCO2	0.8	0.4	11.6	0.718	21.6	2.1
O=C(OCCNc1nc(-c2ccccc2)nc2ccccc12)c1cccnc1	1.6	-1.1	23.0	-0.406	56.8*	47.0
CC(C)Cn1nc(C(=O)NCc2ccccc2CN2CCCC2)c2ccccc2c1=O	-2.1	-2.5	.	.	.	.
CCCCSC1(SCCCC)N=C(N)C2(C#N)C(c3ccccc3)NC(C)=C(C)C12C#N (stereo not drawn)	-1.8	1.1	75.6*	-0.945	26.8	-6.6
Cc1cc(C)c(S(C)(=O)=O)c(NN)n1	-0.9	-1.3	9.4	0.0926	3.6	-1.6
COC(=O)c1ccc(SCC(=O)NC2CCCC2)c([N+](=O)[O-])c1	-0.4	-1.4	19.8	0.0569	60.1*	-3.1
CN1CCc2nc3ccc(Cl)cc3c(-c3ccccc3Cl)c2C1	1.7	-5.3	21.9	-0.41	32.3	40.3
Cc1ccc(-c2cc(C(=O)N/N=C/c3c(C)nn(-c4ccccc4)c3C)n[nH]2)s1	.	.	-7.3	0.743	58.2*	-35.1
Cc1sc(NC(=O)c2ccco2)c(C(c2cccnc2)N2CCCC2)c1C (stereo not drawn)	1.0	2.4	28.1	0.0411	99.0*	49.9
O=C(COc1ccc(F)cc1)NCCN1CCCC1	-0.6	-3.7	.	.	.	-8.1
CN(C)S(=O)(=O)c1cccc(NC(=O)c2ccc(-n3cncn3)c([N+](=O)[O-])c2)c1	2.5	-3.1	.	.	.	-5.5
CC1CCC(N2CCN(C(=O)c3ccccc3F)CC2)CC1 (stereo not drawn)	0.7	-5.4	.	.	.	16.6
